Assay results: article PMC9064899 (The FEBS journal, 2021)
Substitutions are numbered along the chain they refer to. “And” between values parts separate entries of the source, which are not always exact repeats. Identical values can stand only once.

Tests used:
Experiment in all cases: Cell-based UBIAD1 functional assay
UBIAD1 L67Q = target: T1, UBIAD1 L67Q (Homo sapiens, UniProt Q9Y5Z9, L67Q)
T1 sequence (Q9Y5Z9 1-338 L67Q): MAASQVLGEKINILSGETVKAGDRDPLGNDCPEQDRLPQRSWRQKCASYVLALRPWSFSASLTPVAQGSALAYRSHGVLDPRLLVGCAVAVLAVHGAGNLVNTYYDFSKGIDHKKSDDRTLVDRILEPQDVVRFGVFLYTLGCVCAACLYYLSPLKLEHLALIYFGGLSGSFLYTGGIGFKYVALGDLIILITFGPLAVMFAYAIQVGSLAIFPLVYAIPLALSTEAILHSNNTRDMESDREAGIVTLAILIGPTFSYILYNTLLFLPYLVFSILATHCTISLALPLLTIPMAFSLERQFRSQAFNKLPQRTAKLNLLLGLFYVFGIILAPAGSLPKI
In short: (§1)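 Wild-type or mutant human UBIAD1 in pCI-neo was transiently transfected into Ubiad1-knockout FIXgla-PC/HEK293 cells (DMEM/F12, 10% FBS). […] After 24 h, carboxylated FIXgla-PC in the medium was measured by ELISA. Activity was normalized to wild type (100%), and EC50 came from a curve fit. Mean ± SD, n=3 independent experiments.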

UBIAD1 G177R = target: T2, UBIAD1 G177R (Homo sapiens, UniProt Q9Y5Z9, G177R)
T2 sequence (Q9Y5Z9 1-338 G177R): T1 sequence (Q9Y5Z9 1-338 L67Q) with Q67L, G177R
In short: as §1

UBIAD1 D236A = target: T3, UBIAD1 D236A (Homo sapiens, UniProt Q9Y5Z9, D236A)
T3 sequence (Q9Y5Z9 1-338 D236A): T1 sequence (Q9Y5Z9 1-338 L67Q) with Q67L, D236A
In short: as §1

wild-type UBIAD1 = target: T4, wild-type UBIAD1 (Homo sapiens, UniProt Q9Y5Z9)
T4 sequence (Q9Y5Z9 1-338): T1 sequence (Q9Y5Z9 1-338 L67Q) with Q67L
In short: as §1

UBIAD1 D240A = target: T5, UBIAD1 D240A (Homo sapiens, UniProt Q9Y5Z9, D240A)
T5 sequence (Q9Y5Z9 1-338 D240A): T1 sequence (Q9Y5Z9 1-338 L67Q) with Q67L, D240A
In short: as §1

UBIAD1 K181A = target: T6, UBIAD1 K181A (Homo sapiens, UniProt Q9Y5Z9, K181A)
T6 sequence (Q9Y5Z9 1-338 K181A): T1 sequence (Q9Y5Z9 1-338 L67Q) with Q67L, K181A
In short: as §1

UBIAD1 D236E = target: T7, UBIAD1 D236E (Homo sapiens, UniProt Q9Y5Z9, D236E)
T7 sequence (Q9Y5Z9 1-338 D236E): T1 sequence (Q9Y5Z9 1-338 L67Q) with Q67L, D236E
In short: as §1

## CC1=CC(=O)c2ccccc2C1=O [vitamin K3, menadione]
UBIAD1 L67Q
  EC50: 3.8 ± 0.8 nM
UBIAD1 L67Q; L67Q, 1 μM vitamin K3
  Vitamin K-dependent carboxylation Activity ± SD: 40.7 ± 2%
UBIAD1 G177R
  EC50: 3 ± 0.3 nM
UBIAD1 G177R; G177R, 1 μM vitamin K3
  Vitamin K-dependent carboxylation Activity ± SD: 119.8 ± 1.2%
UBIAD1 D236A
  EC50: 90 ± 17.6 nM
UBIAD1 D236A; D236A, 1 μM vitamin K3
  Vitamin K-dependent carboxylation Activity ± SD: 32% and 32.5 ± 0.9%
wild-type UBIAD1
  EC50: 3.7 ± 0.4 nM
wild-type UBIAD1; WT, 1 μM vitamin K3, WT normalized to 100%
  Vitamin K-dependent carboxylation Activity ± SD: 100 ± 2.4%
UBIAD1 D240A
  EC50: 64 ± 10.5 nM
UBIAD1 D240A; D240A, 1 μM vitamin K3
  Vitamin K-dependent carboxylation Activity ± SD: 85.6 ± 1.4%
UBIAD1 K181A
  EC50: 11.9 ± 0.4 nM
UBIAD1 K181A; K181A, 1 μM vitamin K3
  Vitamin K-dependent carboxylation Activity ± SD: 101.7 ± 3%
UBIAD1 D236E
  EC50: 22.6 ± 2.2 nM
UBIAD1 D236E; D236E vs D236A
  EC50 value of vitamin K3 lower than that of D236A: 4 fold
UBIAD1 D236E; D236E vs WT
  increase of EC50 value of vitamin K3 vs wild-type: 6 fold
UBIAD1 D236E; D236E, 1 μM vitamin K3
  Vitamin K-dependent carboxylation Activity ± SD: 107.1 ± 4.9%
